Assay results taken from ChEMBL document CHEMBL1147049, “Inhibition of MRP1/ABCC1, MRP2/ABCC2, and MRP3/ABCC3 by nucleoside, nucleotide, and non-nucleoside reverse transcriptase inhibitors” (Drug Metab Dispos, 2007).

Tests used:
Assay type in all cases: cell-based
Settings in all cases: mdck-ii; call rule not given here
[1] = molecular target: T1, ATP-binding cassette sub-family C member 2 (Homo sapiens, UniProt Q92887); experiment: Inhibition of human MRP2 expressed in MDCK2 cells assessed as increase in intracellular CMF fluorescence by CMFDA assay
T1 sequence (Q92887 whole entry): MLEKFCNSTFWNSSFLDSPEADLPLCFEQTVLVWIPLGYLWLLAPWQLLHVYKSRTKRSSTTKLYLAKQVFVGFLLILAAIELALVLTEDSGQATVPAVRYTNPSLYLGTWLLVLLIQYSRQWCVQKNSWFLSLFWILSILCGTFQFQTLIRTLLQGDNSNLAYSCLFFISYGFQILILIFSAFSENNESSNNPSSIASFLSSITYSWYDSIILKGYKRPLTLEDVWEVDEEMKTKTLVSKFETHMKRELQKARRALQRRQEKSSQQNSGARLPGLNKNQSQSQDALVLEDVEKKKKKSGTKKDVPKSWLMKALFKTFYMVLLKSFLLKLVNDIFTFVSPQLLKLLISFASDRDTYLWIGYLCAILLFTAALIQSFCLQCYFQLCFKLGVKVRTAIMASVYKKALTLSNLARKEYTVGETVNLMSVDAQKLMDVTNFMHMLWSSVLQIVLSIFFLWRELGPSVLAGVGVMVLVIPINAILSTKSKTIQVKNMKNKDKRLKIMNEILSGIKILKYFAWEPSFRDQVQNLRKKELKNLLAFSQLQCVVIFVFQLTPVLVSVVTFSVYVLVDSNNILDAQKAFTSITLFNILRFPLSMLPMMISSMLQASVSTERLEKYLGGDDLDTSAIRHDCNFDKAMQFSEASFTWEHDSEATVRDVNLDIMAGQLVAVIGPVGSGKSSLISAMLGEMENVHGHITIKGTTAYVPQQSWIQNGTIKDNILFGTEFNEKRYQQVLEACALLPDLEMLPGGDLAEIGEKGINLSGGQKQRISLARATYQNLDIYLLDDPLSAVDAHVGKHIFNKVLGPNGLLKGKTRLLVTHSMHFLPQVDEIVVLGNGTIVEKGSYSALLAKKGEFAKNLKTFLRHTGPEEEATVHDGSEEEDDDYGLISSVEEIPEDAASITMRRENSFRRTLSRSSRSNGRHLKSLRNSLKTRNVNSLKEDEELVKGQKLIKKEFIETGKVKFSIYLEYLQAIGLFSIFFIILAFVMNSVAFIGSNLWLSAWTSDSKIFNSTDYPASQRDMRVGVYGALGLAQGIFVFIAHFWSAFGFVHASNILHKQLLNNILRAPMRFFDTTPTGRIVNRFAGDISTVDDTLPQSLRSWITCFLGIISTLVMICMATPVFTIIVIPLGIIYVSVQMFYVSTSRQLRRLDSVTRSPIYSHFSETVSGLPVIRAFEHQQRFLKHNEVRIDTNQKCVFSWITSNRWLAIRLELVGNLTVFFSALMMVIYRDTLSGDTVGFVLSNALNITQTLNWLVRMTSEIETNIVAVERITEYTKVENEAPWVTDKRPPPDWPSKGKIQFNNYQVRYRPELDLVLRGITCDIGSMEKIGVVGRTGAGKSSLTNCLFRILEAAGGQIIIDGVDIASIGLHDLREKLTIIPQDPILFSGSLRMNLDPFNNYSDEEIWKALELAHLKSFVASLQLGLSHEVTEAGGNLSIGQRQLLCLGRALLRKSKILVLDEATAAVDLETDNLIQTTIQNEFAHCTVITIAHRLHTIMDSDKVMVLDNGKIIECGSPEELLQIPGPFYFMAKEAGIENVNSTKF
Outline: (§1)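 MDCKII cells stably transfected with human MRP1, MRP2 or MRP3 cDNA, parental MDCKII as control, grown in DMEM with 10% FCS. Cells preincubated 30 min at 37 °C in darkness ± inhibitor in HBSS with 1 mM pyruvate, then 50 nM CMFDA (final) added for 10 min. Intracellular CMF fluorescence read by confocal laser-scanning microscopy. 20 µM MK571 positive control. At least triplicate, different days.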

[2] = molecular target: T1, ATP-binding cassette sub-family C member 2; experiment: Inhibition of human MRP2 expressed in MDCK2 cells assessed as increase in intracellular CMF fluorescence at 10 uM by CMFDA assay; outline: as §1
[3] = molecular target: T2, ATP-binding cassette sub-family C member 3 (Homo sapiens, UniProt O15438); experiment: Inhibition of human MRP3 expressed in MDCK2 cells assessed as increase in intracellular CMF fluorescence at 10 uM by CMFDA assay; outline: as §1
T2 sequence (O15438 whole entry): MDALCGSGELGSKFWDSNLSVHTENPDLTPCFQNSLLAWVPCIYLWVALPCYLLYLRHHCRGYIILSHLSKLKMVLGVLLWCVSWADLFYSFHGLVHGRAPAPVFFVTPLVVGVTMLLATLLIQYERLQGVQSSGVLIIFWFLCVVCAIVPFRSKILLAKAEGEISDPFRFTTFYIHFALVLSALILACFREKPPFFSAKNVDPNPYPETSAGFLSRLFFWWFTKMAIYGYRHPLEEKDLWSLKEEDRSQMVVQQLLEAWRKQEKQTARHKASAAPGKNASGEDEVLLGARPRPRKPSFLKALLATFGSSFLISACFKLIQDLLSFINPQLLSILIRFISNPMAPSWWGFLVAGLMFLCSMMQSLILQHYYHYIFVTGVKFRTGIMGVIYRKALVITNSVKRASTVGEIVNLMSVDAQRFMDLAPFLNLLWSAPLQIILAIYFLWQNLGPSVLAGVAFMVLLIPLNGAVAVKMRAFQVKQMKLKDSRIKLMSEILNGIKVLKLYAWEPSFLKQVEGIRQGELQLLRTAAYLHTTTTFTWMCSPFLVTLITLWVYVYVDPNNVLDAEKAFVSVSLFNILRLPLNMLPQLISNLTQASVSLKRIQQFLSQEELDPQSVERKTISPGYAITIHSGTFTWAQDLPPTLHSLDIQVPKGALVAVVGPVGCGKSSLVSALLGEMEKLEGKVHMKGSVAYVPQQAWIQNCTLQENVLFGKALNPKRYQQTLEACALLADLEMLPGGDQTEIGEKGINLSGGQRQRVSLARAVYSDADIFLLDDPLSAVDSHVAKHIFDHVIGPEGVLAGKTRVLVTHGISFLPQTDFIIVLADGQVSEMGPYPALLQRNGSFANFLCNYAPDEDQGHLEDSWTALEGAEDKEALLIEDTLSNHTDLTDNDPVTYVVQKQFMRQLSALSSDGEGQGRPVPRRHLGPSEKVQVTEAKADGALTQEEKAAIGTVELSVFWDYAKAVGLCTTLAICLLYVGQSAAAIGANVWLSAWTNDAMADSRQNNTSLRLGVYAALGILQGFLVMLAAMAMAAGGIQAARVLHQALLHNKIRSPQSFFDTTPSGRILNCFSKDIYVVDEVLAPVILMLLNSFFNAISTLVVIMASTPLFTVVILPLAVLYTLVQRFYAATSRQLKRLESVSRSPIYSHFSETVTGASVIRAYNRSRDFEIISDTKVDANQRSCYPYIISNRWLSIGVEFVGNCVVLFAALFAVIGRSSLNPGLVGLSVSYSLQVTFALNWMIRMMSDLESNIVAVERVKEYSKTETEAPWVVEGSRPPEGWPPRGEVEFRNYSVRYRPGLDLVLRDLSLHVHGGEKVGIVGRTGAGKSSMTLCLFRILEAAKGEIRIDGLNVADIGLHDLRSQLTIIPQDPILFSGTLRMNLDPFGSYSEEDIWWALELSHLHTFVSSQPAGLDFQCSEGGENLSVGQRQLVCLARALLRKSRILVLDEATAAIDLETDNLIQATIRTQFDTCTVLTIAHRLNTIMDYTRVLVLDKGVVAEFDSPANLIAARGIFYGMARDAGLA

[4] = molecular target: T3, Multidrug resistance-associated protein 1 (Homo sapiens, UniProt P33527); experiment: Inhibition of human MRP1 expressed in MDCK2 cells assessed as increase in intracellular CMF fluorescence by CMFDA assay; outline: as §1
T3 sequence (P33527 whole entry): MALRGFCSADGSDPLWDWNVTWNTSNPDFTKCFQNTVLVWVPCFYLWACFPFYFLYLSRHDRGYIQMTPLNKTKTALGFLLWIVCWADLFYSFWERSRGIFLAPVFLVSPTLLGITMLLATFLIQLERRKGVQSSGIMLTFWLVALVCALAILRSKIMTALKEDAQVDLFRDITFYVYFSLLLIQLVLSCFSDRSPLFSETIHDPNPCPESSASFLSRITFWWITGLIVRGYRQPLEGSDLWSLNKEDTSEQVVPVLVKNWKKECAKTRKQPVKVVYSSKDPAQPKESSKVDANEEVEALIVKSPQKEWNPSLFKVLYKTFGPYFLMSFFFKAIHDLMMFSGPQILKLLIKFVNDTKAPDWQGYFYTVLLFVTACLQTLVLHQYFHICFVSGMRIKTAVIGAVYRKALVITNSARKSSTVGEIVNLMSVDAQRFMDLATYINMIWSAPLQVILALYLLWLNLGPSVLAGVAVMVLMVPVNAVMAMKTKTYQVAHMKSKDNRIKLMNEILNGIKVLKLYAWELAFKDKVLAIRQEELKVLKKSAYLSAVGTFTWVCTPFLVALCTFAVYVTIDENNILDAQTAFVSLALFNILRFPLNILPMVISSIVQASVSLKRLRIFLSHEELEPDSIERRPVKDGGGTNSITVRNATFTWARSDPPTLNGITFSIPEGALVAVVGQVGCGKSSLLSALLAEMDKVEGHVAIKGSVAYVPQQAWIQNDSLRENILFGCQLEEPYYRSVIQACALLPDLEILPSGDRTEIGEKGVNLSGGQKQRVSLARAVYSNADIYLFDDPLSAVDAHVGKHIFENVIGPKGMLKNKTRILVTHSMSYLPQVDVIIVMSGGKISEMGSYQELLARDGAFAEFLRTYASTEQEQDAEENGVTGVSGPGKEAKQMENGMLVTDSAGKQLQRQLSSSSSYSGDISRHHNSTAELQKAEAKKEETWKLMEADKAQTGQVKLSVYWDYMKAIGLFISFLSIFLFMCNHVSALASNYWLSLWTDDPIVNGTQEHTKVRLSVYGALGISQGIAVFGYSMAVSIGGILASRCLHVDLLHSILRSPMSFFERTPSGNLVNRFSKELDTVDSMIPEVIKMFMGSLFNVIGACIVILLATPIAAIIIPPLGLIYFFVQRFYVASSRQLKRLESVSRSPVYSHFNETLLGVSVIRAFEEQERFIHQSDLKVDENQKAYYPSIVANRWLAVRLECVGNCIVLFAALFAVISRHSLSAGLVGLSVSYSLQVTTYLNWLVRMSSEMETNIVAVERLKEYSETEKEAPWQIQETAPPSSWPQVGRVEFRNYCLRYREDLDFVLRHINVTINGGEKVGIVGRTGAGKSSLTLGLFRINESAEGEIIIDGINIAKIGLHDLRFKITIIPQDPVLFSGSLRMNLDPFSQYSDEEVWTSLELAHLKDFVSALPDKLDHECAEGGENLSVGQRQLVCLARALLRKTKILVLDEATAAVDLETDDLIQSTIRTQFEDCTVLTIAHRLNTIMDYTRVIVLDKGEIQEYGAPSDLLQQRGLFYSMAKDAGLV

[5] = molecular target: T3, Multidrug resistance-associated protein 1; experiment: Inhibition of human MRP1 expressed in MDCK2 cells assessed as increase in intracellular CMF fluorescence at 10 uM by CMFDA assay; outline: as §1
[6] = molecular target: T1, ATP-binding cassette sub-family C member 2; experiment: Inhibition of human MRP2 expressed in MDCK2 cells assessed as increase in intracellular CMF fluorescence at 16.7 uM by CMFDA assay; outline: as §1
[7] = molecular target: T2, ATP-binding cassette sub-family C member 3; experiment: Inhibition of human MRP3 expressed in MDCK2 cells assessed as increase in intracellular CMF fluorescence by CMFDA assay; outline: as §1
[8] = molecular target: T2, ATP-binding cassette sub-family C member 3; experiment: Inhibition of human MRP3 expressed in MDCK2 cells assessed as increase in intracellular CMF fluorescence at 16.7 uM by CMFDA assay; outline: as §1
[9] = molecular target: T3, Multidrug resistance-associated protein 1; experiment: Inhibition of human MRP1 expressed in MDCK2 cells assessed as increase in intracellular CMF fluorescence at 16.7 uM by CMFDA assay; outline: as §1

SMILES | Activity [1] | Activity [2] | Activity [3] | Activity [4] | Activity [5] | Activity [6] | Activity [7] | Activity [8] | Activity [9]
Nc1nc(NC2CC2)c2ncn([C@H]3C=C[C@@H](CO)C3)c2n1 [ABACAVIR] | Dose-dependent effect | Active | Active | Dose-dependent effect | Active | – | – | – | –
CC(C)Nc1cccnc1N1CCN(C(=O)c2cc3cc(NS(C)(=O)=O)ccc3[nH]2)CC1 [DELAVIRDINE] | Dose-dependent effect | – | – | Dose-dependent effect | – | Active | Dose-dependent effect | Active | Active
O=C1Nc2ccc(Cl)cc2[C@@](C#CC2CC2)(C(F)(F)F)O1 [EFAVIRENZ] | Dose-dependent effect | Active | Active | Dose-dependent effect | Active | – | Dose-dependent effect | – | –
Nc1nc(=O)n([C@@H]2CS[C@H](CO)O2)cc1F [EMTRICITABINE] | Dose-dependent effect | Active | Active | Dose-dependent effect | Active | – | Dose-dependent effect | – | –
Nc1ccn([C@@H]2CS[C@H](CO)O2)c(=O)n1 [LAMIVUDINE] | Dose-dependent effect | Active | Active | Dose-dependent effect | Active | – | Dose-dependent effect | – | –
Cc1ccnc2c1NC(=O)c1cccnc1N2C1CC1 [NEVIRAPINE] | Dose-dependent effect | Active | Active | Dose-dependent effect | Active | – | Dose-dependent effect | – | –
C[C@H](Cn1cnc2c(N)ncnc21)OCP(=O)(O)O [TENOFOVIR ANHYDROUS] | Dose-dependent effect | Active | Active | Dose-dependent effect | Active | – | Dose-dependent effect | – | –
